Usually EC50 stands for the concentration that produces a half-maximal response. A low value points to a more potent agent. A word on the Emax: it is the maximal effect, on the per cent scale that the assay sets. For orientation: Ki means a measure of affinity in units of concentration, obtained from inhibition or displacement. High values mean a looser hold on the target, low ones a stronger hold on the target. In general, IC50 refers to the point on the concentration scale where inhibition reaches its midpoint.

Experiment [1] deals with T1, Kappa-type opioid receptor (Homo sapiens, UniProt P41145). Kind of experiment: Activity at human kappa opioid receptor expressed in CHO cells by [35S]GTP-gamma-S binding assay. It is filed as functional, cell-based. On the technique in general: GTPγS resists hydrolysis and so accumulates on activated G proteins.
The target of experiment [2] is T2, Mu-type opioid receptor (Homo sapiens, UniProt P35372). Kind of experiment: Functional activity at human mu opioid receptor expressed in CHO cells by [35S]GTP-gamma-S binding assay. It counts as cell-based. A digest of the protocol:
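Human µ receptor stably expressed in CHO cells; membranes at 7.5 µg protein/tube, incubated 60 min at 30 °C with 12 compound concentrations, 3 µM GDP and […] [35S]GTPγS in pH 7.4 Tris/MgCl2/NaCl/EGTA buffer. […] Antagonist mode used 200 nM DAMGO. At least 3 experiments in triplicate.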

Experiment [3] concerns the target T1, Kappa-type opioid receptor. Kind of experiment: Functional activity at human kappa opioid receptor expressed CHO cells by [35S]GTPgammaS binding assay. It is filed as cell-based.
In experiment [4] the target is T1, Kappa-type opioid receptor. Kind of experiment: biochemical. It counts as cell-based, CHO.
Experiment [5] concerns the target T2, Mu-type opioid receptor. Kind of experiment: Activity at human mu opioid receptor expressed in CHO cells by [35S]GTP-gamma-S binding assay. It counts as functional, cell-based.
Experiment [6] deals with T1, Kappa-type opioid receptor. The experiment in a line: Activity at human kappa opioid receptor expressed in CHO cells by [35S]GTPgammaS binding assay at 10 uM. It counts as functional, cell-based. A digest of the protocol: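 Membranes from CHO cells stably expressing human κ receptor (15 µg protein/tube), 12 compound concentrations, 60 min at 30 °C in Tris-HCl/MgCl2/NaCl/EGTA buffer pH 7.4 with 3 µM GDP and […] [35S]GTPγS. Filtration count, expressed as % stimulation over basal, giving Emax and EC50. […] At least 3 experiments in triplicate.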

For experiment [7], the target named is T2, Mu-type opioid receptor. Kind of experiment: biochemical. It is filed as cell-based, CHO.
Experiment [8] has as its target Delta-type opioid receptor (Homo sapiens, UniProt P41143). The experiment in a line: Displacement of [3H]naltrindole from human delta opioid receptor expressed in CHO cells. It counts as cell-based. In short, it runs like this: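 Competition binding on membranes of CHO cells stably expressing human δ receptor, using [3H]naltrindole and 12 compound concentrations. Incubated 3 h at 25 °C in 50 mM Tris-HCl, pH 7.5.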

Experiment [9] can be described thus: Displacement of [3H]naltrindole from human delta opioid receptor expressed in CHO cells. In general terms: Displacement assays read how much labelled ligand stays bound in the presence of the test substance.

Chain of Delta-type opioid receptor (P41143 whole entry): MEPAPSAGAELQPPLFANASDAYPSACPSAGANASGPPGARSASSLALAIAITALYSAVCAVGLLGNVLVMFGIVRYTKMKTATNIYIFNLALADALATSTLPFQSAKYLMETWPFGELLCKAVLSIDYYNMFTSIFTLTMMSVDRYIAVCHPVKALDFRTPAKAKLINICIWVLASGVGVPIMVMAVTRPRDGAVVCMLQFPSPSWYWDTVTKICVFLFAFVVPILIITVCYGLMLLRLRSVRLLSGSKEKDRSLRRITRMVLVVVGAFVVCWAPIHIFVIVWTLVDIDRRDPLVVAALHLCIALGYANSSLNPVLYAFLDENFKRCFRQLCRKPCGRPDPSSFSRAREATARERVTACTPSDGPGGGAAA
T2 sequence (P35372 whole entry): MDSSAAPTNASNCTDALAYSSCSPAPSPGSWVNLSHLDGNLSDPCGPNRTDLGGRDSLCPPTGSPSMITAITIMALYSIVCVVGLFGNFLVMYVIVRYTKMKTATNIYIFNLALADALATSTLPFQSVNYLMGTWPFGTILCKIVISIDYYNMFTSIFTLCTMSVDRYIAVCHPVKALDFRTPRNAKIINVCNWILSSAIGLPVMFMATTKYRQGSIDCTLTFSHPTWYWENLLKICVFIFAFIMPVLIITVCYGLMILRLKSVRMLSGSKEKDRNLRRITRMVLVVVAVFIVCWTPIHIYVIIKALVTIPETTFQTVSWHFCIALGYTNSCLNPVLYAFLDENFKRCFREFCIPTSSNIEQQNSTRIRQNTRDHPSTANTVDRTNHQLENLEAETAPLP
T1 sequence (P41145 whole entry): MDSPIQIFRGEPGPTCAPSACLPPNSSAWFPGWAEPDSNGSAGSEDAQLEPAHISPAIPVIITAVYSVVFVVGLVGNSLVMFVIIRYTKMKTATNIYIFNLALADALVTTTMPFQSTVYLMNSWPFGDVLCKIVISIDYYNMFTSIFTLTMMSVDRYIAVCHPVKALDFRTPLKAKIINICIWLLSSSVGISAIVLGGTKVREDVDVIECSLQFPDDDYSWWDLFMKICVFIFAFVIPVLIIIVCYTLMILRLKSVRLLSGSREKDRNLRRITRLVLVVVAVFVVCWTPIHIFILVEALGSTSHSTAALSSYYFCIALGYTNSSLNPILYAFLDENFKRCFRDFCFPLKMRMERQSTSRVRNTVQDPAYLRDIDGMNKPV

On to `O=C(CCCCCCCCC(=O)Oc1ccc2c(c1)[C@@]13CCCCC1[C@@H](C2)N(CC1CCC1)CC3)Nc1ccc2c(c1)[C@@]13CCCCC1[C@@H](C2)N(CC1CCC1)CC3` (some centres not stated), for which the EC50 in [1] amounted to 8.8 nM; in experiment [5], 4.4 nM. Besides, the Emax in [1] amounted to 55%; in [5], 56%. In addition, the Activity entry in [2] (filed as partial agonist) and in experiment [3] (filed as partial agonist) was “Partial agonist” throughout. For the same molecule, the values for the Ki in [4], in [7] and in [8] were 0.38 nM, 0.65 nM and 12 nM, respectively. In experiment [5], this molecule displayed an IC50 of 150 nM. The figures for the Imax in experiment [5] and in experiment [6] were 61% and 65 µM, respectively.

`Oc1ccc2c(c1)[C@@]13CCCC[C@H]1[C@@H](C2)N(CC1CC1)CC3`: the Activity result in experiment [2] (filed as partial agonist) is “Partial agonist”.

In the case of `Oc1ccc2c(c1)[C@]13CCCCC1[C@H](C2)N(CC1CC1)CC3` (single isomer, unassigned; (+)), the Ki in experiment [8] was 13 nM.

For `O=C(CCCCCCCCC(=O)Oc1ccc2c(c1)[C@]13CCCCC1[C@H](C2)N(CC1CCC1)CC3)Oc1ccc2c(c1)[C@]13CCCCC1[C@H](C2)N(CC1CCC1)CC3` (some centres not stated), the Ki amounted to 130 nM in experiment [4], 130 nM in [7] and 700 nM in experiment [8].

In turn, `O=C(/C=C/C(=O)Oc1ccc2c(c1)[C@@]13CCCC[C@H]1[C@@H](C2)N(CC1CCC1)CC3)Oc1ccc2c(c1)[C@@]13CCCC[C@H]1[C@@H](C2)N(CC1CCC1)CC3` returned a Ki in experiment [4] of 0.08 nM.

Consider `O=C(/C=C/C(=O)Nc1ccc2c(c1)[C@@]13CCCCC1[C@@H](C2)N(CC1CCC1)CC3)Nc1ccc2c(c1)[C@@]13CCCCC1[C@@H](C2)N(CC1CCC1)CC3` (some centres not stated), for which the Ki in experiment [4] came out at 7.3 nM; in experiment [7], 13 nM; in experiment [8], 160 nM.

`C#CCN1CC[C@]23CCCC[C@H]2[C@H]1Cc1ccc(O)cc13`: the Ki in experiment [9] was found to be 0.62 nM; in [4], 0.003 nM; in experiment [7], 0.003 nM.

On to `O=C(O)CCCCCCCCC(=O)Oc1ccc2c(c1)[C@@]13CCCCC1[C@@H](C2)N(CC1CCC1)CC3` (some centres not stated), for which the EC50 in [1] was 2.8 nM; in experiment [5], 3 nM. Also, the Emax was found to be 75% in experiment [1] and 110% in experiment [5]. Besides, the Activity result in experiment [2] (filed as agonist) and in [3] (filed as agonist) was “Agonist” throughout. In addition, the Ki in experiment [4] came to 0.29 nM; in [7], 0.71 nM; in experiment [8], 18 nM.

On to `Oc1ccc2c(c1)[C@@]13CCCC[C@H]1[C@@H](C2)N(CC1CCC1)CC3`, for which the Activity result is “Partial agonist” in experiment [2] (filed as partial agonist) and “Agonist” in experiment [3] (filed as agonist). In experiment [5], this molecule yielded an Imax of 50%.

In the case of `C#CCN1CC[C@]23CCCCC2[C@H]1Cc1ccc(OC(=O)CCCCCCCCC(=O)Oc2ccc4c(c2)[C@@]25CCCCC2[C@@H](C4)N(CC#C)CC5)cc13` (some centres not stated), the Ki in experiment [4] is 10 nM; in [7] it was 14 nM; in experiment [8], 190 nM.

As for `O=C(CCC(=O)Oc1ccc2c(c1)[C@@]13CCCCC1[C@@H](C2)N(CC1CCC1)CC3)Oc1ccc2c(c1)[C@@]13CCCCC1[C@@H](C2)N(CC1CCC1)CC3` (some centres not stated), the Ki in [4] was determined as 0.076 nM; in experiment [7], 0.16 nM; in experiment [8], 9.4 nM.

With `O=C(CCCCCCCCC(=O)Oc1ccc2c(c1)[C@@]13CCCCC1[C@@H](C2)N(CC1CC1)CC3)Oc1ccc2c(c1)[C@@]13CCCCC1[C@@H](C2)N(CC1CCC1)CC3` (single isomer, unassigned; (-)), the EC50 in experiment [1] was determined as 2.5 nM; in [5] it was 2.9 nM. Also, the values for the Emax in experiment [1] and in [5] were 110% and 41%, respectively. For the same molecule, the Activity entry in experiment [2] (filed as partial agonist) was “Partial agonist”; in [3] (filed as agonist) it was “Agonist”. Moreover, the values for the Ki in experiment [4], in experiment [7] and in experiment [8] were 0.23 nM, 0.34 nM and 4.4 nM, respectively. In experiment [5], the IC50 worked out at 96 nM. Moreover, in experiment [5], the Imax is 64%.

Take `O=C(CCC(=O)Nc1ccc2c(c1)[C@@]13CCCCC1[C@@H](C2)N(CC1CCC1)CC3)Nc1ccc2c(c1)[C@@]13CCCCC1[C@@H](C2)N(CC1CCC1)CC3` (some centres not stated): the Ki in experiment [4] was determined as 3.8 nM; in experiment [7] it was 3.3 nM.

In the case of `O=C(CCCCCCCCC(=O)Oc1ccc2c(c1)[C@]13CCCCC1[C@H](C2)N(CC1CCC1)CC3)Oc1ccc2c(c1)[C@@]13CCCCC1[C@@H](C2)N(CC1CCC1)CC3` (single isomer, unassigned; (+)), in experiment [1], the midpoint of the response, the EC50, lay at 7.9 nM and the Emax came to 77%. The Activity result in experiment [3] (filed as agonist) is “Agonist”. Besides, the affinity in experiment [4] corresponds to a Ki of 1.2 nM. Moreover, in experiment [5], the Emax was 28%, the IC50 stood at 460 nM and the Imax is 71%. For the same molecule, the Ki in experiment [7] is 2.2 nM. Moreover, in experiment [8], the Ki stood at 23 nM.

As for `Nc1ccc2c(c1)[C@@]13CCCC[C@H]1[C@@H](C2)N(CC1CCC1)CC3`, the Ki in experiment [4] amounted to 1.8 nM; in [7] it was 3.7 nM.

In the case of `O=C(CCCCCCCCC(=O)Oc1ccc2c(c1)[C@@]13CCCCC1[C@@H](C2)N(CC1CCC1)CC3)Oc1ccccc1` (some centres not stated), the EC50 in experiment [1] was 3.8 nM; in experiment [5] it was 5.1 nM. Also, the Emax was found to be 170% in [1] and 93% in experiment [5]. In addition, the Activity result in experiment [2] (filed as agonist) and in experiment [3] (filed as agonist) was “Agonist” throughout. Also, the values for the inhibition constant (Ki) in experiment [4], in experiment [7] and in [8] were 0.3 nM, 0.44 nM and 11 nM, respectively.

Turning to `CN1CC[C@]23c4c5ccc(OC(=O)CCCCCCCCC(=O)Oc6ccc7c(c6)[C@@]68CCCCC6[C@@H](C7)N(CC6CCC6)CC8)c4O[C@H]2[C@@H](O)C=C[C@H]3[C@H]1C5` (some centres not stated), the EC50 in [1] was found to be 2.3 nM; in [5] it was 2.5 nM. The figures for the Emax in [1] and in experiment [5] were 150% and 110%, respectively. Besides, the Activity entry in experiment [2] (filed as agonist) and in experiment [3] (filed as agonist) was “Agonist” each time. In addition, the Ki in experiment [4] is 0.11 nM; in [7] it was 0.22 nM; in [8] it was 3.9 nM.

For `Oc1ccc2c(c1)[C@@]13CCCCC1[C@@H](C2)N(C[C@@H]1CCCO1)CC3` (some centres not stated), the Ki in experiment [9] was 0.27 nM; in [4], 0.15 nM; in [7], 0.01 nM.

For `O=C(CCCCCCCCC(=O)Nc1ccc2c(c1)[C@@]13CCCCC1[C@@H](C2)N(CC1CCC1)CC3)Nc1ccc2c(c1)[C@@]13CCCCC1[C@@H](C2)N(CC1CCC1)CC3` (some centres not stated), the Ki in experiment [4] was found to be 7.5 nM; in [7] it was 5.7 nM; in experiment [8], 38 nM.

In experiment [1], `O=C(CCCCCCCCC(=O)Oc1ccc2c(c1)[C@@]13CCCCC1[C@@H](C2)N(C[C@@H]1CCCO1)CC3)Oc1ccc2c(c1)[C@@]13CCCCC1[C@@H](C2)N(C[C@@H]1CCCO1)CC3` (some centres not stated) showed an EC50 of 8.8 nM and an Emax of 140%. Also, the Activity entry in [3] (filed as agonist) is “Agonist”. In addition, the inhibitory constant (Ki) in experiment [4] is 1.2 nM. For the same molecule, in [5], the midpoint of the response, the EC50, lay at 12 nM; the Emax turned out to be 69%; the IC50 is 360 nM; the Imax was determined as 48%. Further, in experiment [7], the Ki stood at 0.67 nM. For the same molecule, the Ki in [8] is 8.3 nM.

`Oc1ccc2c(c1)[C@]13CCCCC1[C@H](C2)N(CC1CCC1)CC3` (single isomer, unassigned; (+)): the values for the Ki in [4] and in [8] were 55 nM and > 10000 nM, respectively.

On to `O=C(/C=C/C=C/C(=O)Oc1ccc2c(c1)[C@@]13CCCCC1[C@@H](C2)N(CC1CCC1)CC3)Oc1ccc2c(c1)[C@@]13CCCCC1[C@@H](C2)N(CC1CCC1)CC3` (some centres not stated), for which the EC50 is 17 nM in experiment [1] and 19 nM in [5]. Besides, the Emax in [1] was found to be 91%; in [5], 96%. The Activity entry in [2] (filed as agonist) and in experiment [3] (filed as agonist) was “Agonist” in each case. Moreover, the Ki in experiment [4] turned out to be 0.62 nM; in [7], 2.8 nM; in experiment [8], 28 nM.

On to `C[C@@H](NC(=O)[C@@H](N)Cc1ccc(O)cc1)C(=O)NCC(=O)N(C)[C@@H](Cc1ccccc1)C(=O)NCCO`, for which the Activity result in experiment [2] (filed as agonist) is “Agonist”.

The values above are taken from ChEMBL document CHEMBL1148605, “Synthesis and preliminary in vitro investigation of bivalent ligands containing homo- and heterodimeric pharmacophores at mu, delta, and kappa opioid receptors” (J Med Chem, 2006).
